According to ChEMBL document CHEMBL1155615, “Bioactive saponins from Swartzia schomburgkii from the suriname rainforest” (J Nat Prod, 2000):
Converted amounts (≈) assume the structure as drawn.

What was measured:
Saccharomyces cerevisiae [1] = test: Antimicrobial activity against Saccharomyces cerevisiae J140; assay type: functional
M109 = test: Cytotoxicity against mouse M109 cells; assay type: functional, cell-based
How it was run: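 In vitro antitumor cytotoxicity assay using the murine Madison lung carcinoma line M-109.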

Saccharomyces cerevisiae [2] = test: Antimicrobial activity against Saccharomyces cerevisiae I138; assay type: functional
Saccharomyces cerevisiae [3] = test: Antimicrobial activity against Saccharomyces cerevisiae I353; assay type: functional

SMILES	IC12 (Saccharomyces cerevisiae [1]) [µg/mL]	IC50 (M109) [µg/mL]	IC12 (Saccharomyces cerevisiae [2]) [µg/mL]	IC12 (Saccharomyces cerevisiae [3]) [µg/mL]
CC1(C)CC[C@]2(C(=O)O)CC[C@]3(C)C(=CC[C@@H]4[C@@]5(C)CC[C@H](O[C@@H]6O[C@H](CO)[C@@H](O)[C@H](O[C@@H]7O[C@H](CO)[C@@H](O)[C@H](O)[C@H]7O)[C@H]6O)[C@@](C)(CO)[C@@H]5CC[C@]43C)[C@@H]2C1	600	15.5 (≈ 19.4 µM)	400	1000
CC1(C)CC[C@]2(C(=O)O)CC[C@]3(C)C(=CC[C@@H]4[C@@]5(C)CC[C@H](O[C@@H]6O[C@H](CO)[C@@H](O)[C@H](O)[C@H]6O[C@@H]6O[C@H](CO)[C@@H](O)[C@H](O)[C@H]6O)C(C)(C)[C@@H]5CC[C@]43C)[C@@H]2C1 [ACUTOSIDE A]	130	28.7 (≈ 36.7 µM)	75	110
CC1(C)CC[C@]2(C(=O)O)CC[C@]3(C)C(=CC[C@@H]4[C@@]5(C)CC[C@H](O[C@@H]6O[C@H](CO)[C@@H](O)[C@H](O[C@@H]7O[C@H](CO)[C@@H](O)[C@H](O)[C@H]7O)[C@H]6O[C@@H]6O[C@H](CO)[C@@H](O)[C@H](O)[C@H]6O)C(C)(C)[C@@H]5CC[C@]43C)[C@@H]2C1 [ANCHUSOSID 2]	200		120	270
CC1(C)CC[C@]2(C(=O)O)CC[C@]3(C)C(=CC[C@@H]4[C@@]5(C)CC[C@H](O[C@@H]6O[C@H](CO)[C@@H](O)[C@H](O)[C@H]6O)[C@@](C)(CO)[C@@H]5CC[C@]43C)[C@@H]2C1 [Hederagenin-3-O-beta-D-glucopyranoside]	200		125	280
CC1(C)CC[C@]2(C(=O)O)CC[C@]3(C)C(=CC[C@@H]4[C@@]5(C)CC[C@H](O[C@@H]6O[C@H](CO)[C@@H](O)[C@H](O[C@@H]7O[C@H](CO)[C@@H](O)[C@H](O)[C@H]7O)[C@H]6O[C@@H]6OC[C@@H](O)[C@H](O)[C@H]6O)C(C)(C)[C@@H]5CC[C@]43C)[C@@H]2C1 [SWARTZIATRIOSIDE]	260	24.3 (≈ 26.6 µM)	120	430
